According to ChEMBL document CHEMBL3045605, “Synthesis and anticancer evaluation of novel 3,5-diaryl-thiazolo[4,5-d]pyrimidin-2-one derivatives” (2013):

Tests used:
Format in all cases: functional
NCI-H460 = test: Anticancer activity against Homo sapiens (human) NCI-H460 cells by SRB assay
Outline: (§1)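 Five-dose NCI 60-cell-line panel testing at tenfold dilutions from 10−4 to 10−8 M, with growth read by sulforhodamine B protein staining. For each cell line: GI50 is the molar concentration giving half growth inhibition; TGI is total growth inhibition (cytostatic); LC50 is the molar concentration killing 50% of the initial cells (cytotoxic).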

COLO 205 = test: Anticancer activity against Homo sapiens (human) COLO205 cells assessed as cell growth at 10 uM by SRB assay; conditions: read-out: Activity
Outline: (§2)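 NCI 60-cell human tumour panel (nine cancer types) screened at one concentration, 10−5 M. Cell growth estimated by sulforhodamine B protein staining and reported as percent growth of treated cells relative to untreated controls.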

NCI-H522 = test: Anticancer activity against Homo sapiens (human) NCI-H522 cells assessed as cell growth at 10 uM by SRB assay; conditions: read-out: Activity
Outline: (§3)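 Single-dose screen in the NCI 60-human-tumour-cell-line panel (nine cancer types) at 10−5 M. Cell growth was estimated by sulforhodamine B protein staining and reported as percent growth of treated cells relative to untreated controls.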

HOP-92 = test: Anticancer activity against Homo sapiens (human) HOP92 cells assessed as cell growth at 10 uM by SRB assay; conditions: read-out: Activity; outline: as §2
NCI-H23 = test: Anticancer activity against Homo sapiens (human) NCI-H23 cells by SRB assay; outline: as §1
HOP-62 [1] = test: Anticancer activity against Homo sapiens (human) HOP62 cells by SRB assay
Outline: (§4)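 NCI 60-line panel, five tenfold dilutions from 10−4 to 10−8 M, growth read by sulforhodamine B staining against untreated controls. From the dose–response per line: GI50 (molar concentration giving half growth inhibition), TGI (molar concentration giving total growth inhibition, cytostatic) and LC50 (molar concentration killing 50% of initial cells, cytotoxic).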

A549 [2] = test: Anticancer activity against Homo sapiens (human) A549/ATCC cells by SRB assay; outline: as §4
[3] = Anticancer activity against Homo sapiens (human) RPMI8266 cells by SRB assay; outline: as §1
K562 = test: Anticancer activity against Homo sapiens (human) K562 cells by SRB assay; outline: as §4
HOP-62 [4] = test: Anticancer activity against Homo sapiens (human) HOP62 cells assessed as cell growth at 10 uM by SRB assay; conditions: read-out: Activity; outline: as §2
A549 [5] = test: Anticancer activity against Homo sapiens (human) A549/ATCC cells assessed as cell growth at 10 uM by SRB assay; conditions: read-out: Activity; outline: as §2
786-0 = test: Anticancer activity against Homo sapiens (human) 786-0 cells by SRB assay; outline: as §4
NCI/ADR-RES [6] = test: Anticancer activity against Homo sapiens (human) NCI/ADR-RES cells by SRB assay; outline: as §1
OVCAR-3 [7] = test: Anticancer activity against Homo sapiens (human) OVCAR3 cells by SRB assay; outline: as §1
SK-MEL-28 = test: Anticancer activity against Homo sapiens (human) SK-MEL-28 cells by SRB assay; outline: as §1
Malme-3M [8] = test: Anticancer activity against Homo sapiens (human) MALME-3M cells by SRB assay; outline: as §4
SNB-75 = test: Anticancer activity against Homo sapiens (human) SNB75 cells by SRB assay; outline: as §1
U-251 [9] = test: Anticancer activity against Homo sapiens (human) U251 cells by SRB assay
Outline: (§5)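 NCI five-dose follow-up on the 60-line human tumour panel at tenfold dilutions from 10−4 to 10−8 M, with growth read by sulforhodamine B protein assay against untreated controls. For each cell line, GI50 (half growth inhibition), TGI (total growth inhibition) and LC50 (50% death of initial cells) are calculated as molar concentrations.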

SF-295 = test: Anticancer activity against Homo sapiens (human) SF295 cells by SRB assay; outline: as §1
SF-268 [10] = test: Anticancer activity against Homo sapiens (human) SF268 cells by SRB assay; outline: as §1
HCT-15 = test: Anticancer activity against Homo sapiens (human) HCT15 cells by SRB assay; outline: as §4
A498 = test: Anticancer activity against Homo sapiens (human) A498 cells assessed as cell growth at 10 uM by SRB assay; conditions: read-out: Activity; outline: as §2
NCI/ADR-RES [11] = test: Anticancer activity against Homo sapiens (human) NCI/ADR-RES cells assessed as cell growth at 10 uM by SRB assay; conditions: read-out: Activity; outline: as §3
OVCAR-5 = test: Anticancer activity against Homo sapiens (human) OVCAR5 cells assessed as cell growth at 10 uM by SRB assay; conditions: read-out: Activity; outline: as §3
OVCAR-3 [12] = test: Anticancer activity against Homo sapiens (human) OVCAR3 cells assessed as cell growth at 10 uM by SRB assay; conditions: read-out: Activity; outline: as §3
UACC-62 = test: Anticancer activity against Homo sapiens (human) UACC62 cells assessed as cell growth at 10 uM by SRB assay; conditions: read-out: Activity
Outline: (§6)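 NCI 60-cell human tumour panel (leukemia, melanoma, lung, colon, CNS, breast, ovarian, prostate, renal lines) given a single 10−5 M dose. Growth is expressed as percent growth of treated cells relative to untreated controls, with cell growth/viability estimated by sulforhodamine B protein staining.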

UACC-257 = test: Anticancer activity against Homo sapiens (human) UACC257 cells assessed as cell growth at 10 uM by SRB assay; conditions: read-out: Activity; outline: as §6
SK-MEL-5 = test: Anticancer activity against Homo sapiens (human) SK-MEL-5 cells assessed as cell growth at 10 uM by SRB assay; conditions: read-out: Activity; outline: as §3
SK-MEL-2 = test: Anticancer activity against Homo sapiens (human) SK-MEL-2 cells assessed as cell growth at 10 uM by SRB assay; conditions: read-out: Activity; outline: as §3
Malme-3M [13] = test: Anticancer activity against Homo sapiens (human) MALME-3M cells assessed as cell growth at 10 uM by SRB assay; conditions: read-out: Activity; outline: as §2
U-251 [14] = test: Anticancer activity against Homo sapiens (human) U251 cells assessed as cell growth at 10 uM by SRB assay; conditions: read-out: Activity; outline: as §6
SF-268 [15] = test: Anticancer activity against Homo sapiens (human) SF268 cells assessed as cell growth at 10 uM by SRB assay; conditions: read-out: Activity; outline: as §3
Hs-578T = test: Anticancer activity against Homo sapiens (human) Hs 578T cells by SRB assay; outline: as §4
MCF7 [16] = test: Anticancer activity against Homo sapiens (human) MCF7 cells by SRB assay; outline: as §4
SN12C = test: Anticancer activity against Homo sapiens (human) SN12C cells by SRB assay; outline: as §1
TK-10 [17] = test: Anticancer activity against Homo sapiens (human) TK10 cells by SRB assay; outline: as §5
MCF7 [18] = test: Anticancer activity against Homo sapiens (human) MCF7 cells assessed as cell growth at 10 uM by SRB assay; conditions: read-out: Activity; outline: as §2
TK-10 [19] = test: Anticancer activity against Homo sapiens (human) TK10 cells assessed as cell growth at 10 uM by SRB assay; conditions: read-out: Activity; outline: as §6
[20] = read-out: pLC50 (the source's name) (converted)

`O=c1sc2c(Cl)nc(-c3ccccc3)nc2n1-c1ccccc1` showed a GI50 (NCI-H460) of 25.1 µM, a growth at 10 µM (COLO 205) of 52% and a growth at 10 µM (NCI-H522) of -65%. The growth at 10 µM (HOP-92) was 24%, the GI50 (NCI-H23) was 3.63 µM and the TGI (NCI-H23; read-out: pTGI (converted)) was 30.9 µM. The GI50 (HOP-62 [1]) was 3.63 µM, the CC50 (HOP-62 [1]; [20]) was 72.4 µM and the TGI (HOP-62 [1]; read-out: pTGI (converted)) was 15.5 µM. It also gave a GI50 (A549 [2]) of 43.7 µM, a GI50 [3] of 44.7 µM and a GI50 (K562) of 4.07 µM. It also gave a growth at 10 µM (HOP-62 [4]) of 15%, a growth at 10 µM (A549 [5]) of 87% and a GI50 (786-0) of 7.08 µM. It also gave a TGI (786-0; read-out: pTGI (converted)) of 56.2 µM, a GI50 (NCI/ADR-RES [6]) of 21.4 µM and a GI50 (OVCAR-3 [7]) of 1.78 µM. For the same molecule, the TGI (OVCAR-3 [7]; read-out: pTGI (converted)) was 79.4 µM, the GI50 (SK-MEL-28) was 3.39 µM and the LC50 (SK-MEL-28) was 69.2 µM. It also gave a TGI (SK-MEL-28; read-out: pTGI (converted)) of 13.2 µM, a GI50 (Malme-3M [8]) of 14.8 µM and a TGI (Malme-3M [8]; read-out: pTGI (converted)) of 79.4 µM. It also gave a GI50 (SNB-75) of 1.86 µM, a CC50 (SNB-75; [20]) of 56.2 µM and a TGI (SNB-75; read-out: pTGI (converted)) of 13.8 µM. The GI50 (U-251 [9]) was 3.72 µM, the TGI (U-251 [9]; read-out: pTGI (converted)) was 18.6 µM and the GI50 (SF-295) was 57.5 µM. The GI50 (SF-268 [10]) was 10.5 µM, the TGI (SF-268 [10]; read-out: pTGI (converted)) was 38 µM and the GI50 (HCT-15) was 4.68 µM. It also gave a growth at 10 µM (A498) of 44%, a growth at 10 µM (NCI/ADR-RES [11]) of 66% and a growth at 10 µM (OVCAR-5) of 90%. It also gave a growth at 10 µM (OVCAR-3 [12]) of -41%, a growth at 10 µM (UACC-62) of 62% and a growth at 10 µM (UACC-257) of 48%. The growth at 10 µM (SK-MEL-5) was 60%, the growth at 10 µM (SK-MEL-2) was 48% and the growth at 10 µM (Malme-3M [13]) was 62%. It also gave a growth at 10 µM (U-251 [14]) of 20%, a growth at 10 µM (SF-268 [15]) of 52% and a GI50 (Hs-578T) of 3.31 µM. For the same molecule, the TGI (Hs-578T; read-out: pTGI (converted)) was 18.6 µM, the GI50 (MCF7 [16]) was 64.6 µM and the GI50 (SN12C) was 7.41 µM. For the same molecule, the GI50 (TK-10 [17]) was 10.5 µM, the growth at 10 µM (MCF7 [18]) was 77% and the growth at 10 µM (TK-10 [19]) was 51%.
